Experimental data published in ChEMBL document CHEMBL4342513, “Implementation of the CYP Index for the Design of Selective Tryptophan-2,3-dioxygenase Inhibitors” (ACS Med Chem Lett, 2020).
pEC50, pIC50: −log10 of the molar value. ≈ marks a conversion by molar mass, not a printed value.

Columns and labels:
[1] = target: T1, Tryptophan 2,3-dioxygenase (Homo sapiens, UniProt P48775); experiment: Inhibition of TDO in human SW48 cells after 24 hrs by NFK green reagent based assay; format: cell-based
T1 sequence (P48775 whole entry): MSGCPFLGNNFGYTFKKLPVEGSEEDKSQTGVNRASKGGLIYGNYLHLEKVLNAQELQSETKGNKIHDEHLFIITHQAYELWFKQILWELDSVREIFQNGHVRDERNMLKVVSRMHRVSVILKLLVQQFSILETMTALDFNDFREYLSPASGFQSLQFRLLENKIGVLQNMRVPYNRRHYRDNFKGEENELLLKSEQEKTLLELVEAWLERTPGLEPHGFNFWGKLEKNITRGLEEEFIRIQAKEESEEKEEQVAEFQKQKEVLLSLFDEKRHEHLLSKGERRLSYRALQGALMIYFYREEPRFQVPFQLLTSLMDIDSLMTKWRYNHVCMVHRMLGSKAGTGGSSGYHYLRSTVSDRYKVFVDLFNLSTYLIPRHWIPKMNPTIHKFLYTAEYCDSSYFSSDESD

[2] = target: Indoleamine 2,3-dioxygenase 1 (Homo sapiens, UniProt P14902); experiment: Inhibition of IDO1 in human A172 cells after 24 hrs in presence of IFNgamma by NFK green reagent based assay; format: cell-based
Indoleamine 2,3-dioxygenase 1, sequence (P14902 whole entry): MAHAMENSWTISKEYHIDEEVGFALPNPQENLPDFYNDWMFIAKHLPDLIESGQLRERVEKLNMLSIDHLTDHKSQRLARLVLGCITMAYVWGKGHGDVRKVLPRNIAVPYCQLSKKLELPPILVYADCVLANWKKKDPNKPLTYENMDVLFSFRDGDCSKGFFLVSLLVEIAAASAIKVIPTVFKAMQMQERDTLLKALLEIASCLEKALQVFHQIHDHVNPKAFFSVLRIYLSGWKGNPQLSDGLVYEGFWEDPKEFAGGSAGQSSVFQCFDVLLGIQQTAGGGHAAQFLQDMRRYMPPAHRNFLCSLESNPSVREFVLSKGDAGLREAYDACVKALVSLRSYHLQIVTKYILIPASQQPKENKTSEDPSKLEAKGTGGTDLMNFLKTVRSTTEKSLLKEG

Homo sapiens [3] = species on record: Homo sapiens; experiment: Selectivity index, ratio of EC50 for inhibition of IDO1 in human A172 cells in presence of IFNgamma to EC50 for inhibition of TDO in human SW48 cells; format: cell-based
[4] = Clearance in human liver microsomes; format: ADME, Microsome
Summary of the method: (§1)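 Clearance was measured in liver microsome incubations from human, rat and mouse. It is expressed as scaled clearance in mL/min/kg.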

[5] = Clearance in rat liver microsomes; format: ADME, Microsome; summary of the method: as §1
[6] = Clearance in mouse liver microsomes; format: ADME, Microsome; summary of the method: as §1
Cytochrome P450 3A4 = Cytochrome P450 3A4 (Homo sapiens, UniProt P08684); experiment: Inhibition of CYP3A4 (unknown origin); format: ADME
Cytochrome P450 3A4, sequence (P08684 whole entry): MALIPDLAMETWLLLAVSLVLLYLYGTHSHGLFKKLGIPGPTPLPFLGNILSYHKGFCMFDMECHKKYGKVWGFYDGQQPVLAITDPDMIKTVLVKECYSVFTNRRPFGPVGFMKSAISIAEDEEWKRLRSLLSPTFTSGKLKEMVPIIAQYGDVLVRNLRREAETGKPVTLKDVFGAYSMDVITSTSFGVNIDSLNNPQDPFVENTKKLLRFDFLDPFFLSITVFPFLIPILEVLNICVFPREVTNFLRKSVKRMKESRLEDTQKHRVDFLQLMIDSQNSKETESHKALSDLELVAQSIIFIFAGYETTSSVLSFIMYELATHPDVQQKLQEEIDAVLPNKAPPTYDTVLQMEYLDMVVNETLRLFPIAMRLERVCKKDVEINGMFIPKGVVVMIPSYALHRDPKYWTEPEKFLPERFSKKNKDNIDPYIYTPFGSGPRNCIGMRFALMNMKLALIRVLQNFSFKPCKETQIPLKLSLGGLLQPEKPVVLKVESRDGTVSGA

Homo sapiens [7] = species on record: Homo sapiens; experiment: Selectivity index, ratio of IC50 for inhibition of CYP3A4 (unknown origin) to EC50 for inhibition of EC50 for inhibition of TDO in human SW48 cells; format: cell-based
[8] = target: T1, Tryptophan 2,3-dioxygenase; experiment: Inhibition of recombinant human TDO using L-tryptophan as substrate preincubated for 5 mins followed by substrate addition and measured after 15 mins by RapidFire-Mass spectrometry
[9] = Lipophilicity, log D of compound at pH 7.4; format: physicochemical; settings: buffer
[10] = Apparent permeability across apical to basolateral side in MDCK cells; format: ADME, cell-based, Canis lupus familiaris; settings: dog
[11] = Kinetic solubility of compound; format: physicochemical; settings: read-out: Kinetic_solubility
[12] = Clearance in iv dosed mouse plasma; format: ADME, organism-based
Summary of the method: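 Compounds were given to mice as discrete (single-compound) intravenous doses. Plasma clearance (CLp) is expressed in mL/min/kg.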

[13] = Protein binding in mouse plasma assessed as unbound fraction; format: ADME, cell-free
[14] = Unbound clearance in mouse plasma; format: ADME, cell-free
[15] = Volume of distribution at steady state in mouse; format: ADME, organism-based; settings: in vivo, read-out: Vdss
[16] = Half life in mouse; format: ADME, organism-based; settings: in vivo
[17] = Oral bioavailability in mouse at 1 mg/kg dosed as cassette formulation; format: ADME, organism-based; settings: in vivo
[18] = AUC (infinity) in mouse; format: ADME, organism-based; set-up: time infinity; settings: in vivo
[19] = Oral bioavailability in mouse at 5 mg/kg; format: ADME, organism-based; settings: in vivo
[20] = target: T1, Tryptophan 2,3-dioxygenase; experiment: Inhibition of TDO (unknown origin)

SMILES	pEC50 [1]	pEC50 [2]	Ratio EC50 (Homo sapiens [3])	CLhep predicted [4] [mL/min/kg]	CLhep predicted [5] [mL/min/kg]	CLhep predicted [6] [mL/min/kg]	pIC50 (Cytochrome P450 3A4)	Ratio IC50/EC50 (Homo sapiens [7])	also measured
CS(=O)(=O)c1ccc2c(c1)[C@@H](O)[C@H]([C@H]1c3ccccc3-c3cncn31)CC2	7.41	6.06	23	6.6	33	64	5.22	150	–
OCCC1c2ccccc2-c2cncn21 (stereo unspecified)	–	–	–	–	–	–	–	–	pIC50 [8]: 7.70
CC(=O)N1CC[C@@H]([C@H]2c3ccccc3-c3cncn32)[C@H](O)C1	5.52	< 4.60	> 8	–	–	–	–	–	logD [9]: 1.1
O[C@@H]1c2ccccc2CC[C@H]1[C@H]1c2ccccc2-c2cncn21	–	6.62	–	11	47	75	–	–	–
O[C@@H]1c2ccnn2CC[C@H]1[C@H]1c2ccccc2-c2cncn21	6.89	–	35	< 3.9	37	45	< 5.00	> 77	Papp A→B [10]: 13 ×10⁻⁶ cm/s; solubility kinetic [11]: 149 µM (≈ 43.6 µg/mL); clearance [12]: 28 mL/min/kg; fraction unbound [13]: 0.09; CL free [14]: 310 mL/min/kg; Vd [15]: 1.1 L/kg; half-life [16]: 46.8 min; bioavailability [17]: 140%; AUC(0-inf) [18]: 0.81 µM·h; bioavailability [19]: 70%
Cn1ncc2c1CC[C@@H]([C@H]1c3ccccc3-c3cncn31)[C@@H]2O	6.42	4.89	34	< 3.9	19	46	5.48	9	–
O[C@H](C[C@H]1c2c(F)cccc2-c2cncn21)[C@H]1CC[C@H](O)CC1 [NAVOXIMOD]	–	–	–	–	–	–	–	–	pEC50 [20]: 5.70
OCCn1c2ccccc2c2cncn21	–	–	–	–	–	–	–	–	pIC50 [8]: 7.70
O[C@@H](C[C@H]1c2ccccc2-c2cncn21)C1CCCCC1	–	–	–	18	45	80	–	–	logD [9]: 2.8
O[C@@H]1COCC[C@H]1[C@H]1c2ccccc2-c2cncn21	7.14	5.80	22	–	–	–	6.22	8.3	logD [9]: 1.3
O[C@@H]1c2nonc2CC[C@H]1[C@H]1c2ccccc2-c2cncn21	7.27	5.34	85	< 3.9	33	45	5.09	150	Papp A→B [10]: 23 ×10⁻⁶ cm/s; solubility kinetic [11]: 165 µM (≈ 48.6 µg/mL); clearance [12]: 63 mL/min/kg; fraction unbound [13]: 0.27; CL free [14]: 230 mL/min/kg; Vd [15]: 1.1 L/kg; half-life [16]: 12.6 min; bioavailability [17]: < 5%; AUC ([18]; BLD = below limit of detection): Bld
NC(=O)c1ccc2c(c1)[C@@H](O)[C@H]([C@H]1c3ccccc3-c3cncn31)CC2	7.46	5.59	74	7.4	26	67	5.44	100	–
O[C@@H]1CCCC[C@H]1[C@H]1c2ccccc2-c2cncn21	7.30	6.14	14	9.7	37	62	–	–	logD [9]: 2.7
C[C@H]([C@H](O)C1CCCCC1)[C@H]1c2ccccc2-c2cncn21	7.21	6.17	11	16	42	75	–	–	logD [9]: 3.9
OCCC1c2ccccc2-n2nncc21 (stereo unspecified)	–	–	–	–	–	–	–	–	pIC50 [8]: < 4.60
NS(=O)(=O)NCCNc1nonc1C(=NO)Nc1ccc(F)c(Br)c1 [EPACADOSTAT]	–	–	–	–	–	–	–	–	pIC50 [20]: < 5.00
OCCC1c2ccccc2-n2cncc21 (stereo unspecified)	–	–	–	–	–	–	–	–	pIC50 [8]: 7.22
